Compound activity (PubChem BioAssay)
Shown are actives, neighbours in structure and some others; about 1% of the full set was active somewhere.
Xi reactivation: reactivates the inactive X chromosome in mouse fibroblasts; hit rate 0.055% among 360,000; activation, % at 7.58 µM; AID 743238; XiGFP mouse fibroblasts, % GFP-positive cells imaging, 3 d; cells co-treated with 5-aza-dC sensitizer; scaled so ellipticine positive control = 100%;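 active means mean normalized replicate activation at least 10% and every replicate at or above 10%; inconclusive means only one of the two criteria met; inactive means mean below 10% and not all replicates reach 10%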
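System: 68-5-11 XiGFP fibroblast line; Timing: 3 days compound exposure; Compound dosing: one concentration, pinned; Benchmarks: positive control ellipticine, 6 µM final; Buffer or medium: DMEM containing 5-aza-dC.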
CaV13 FRET inh: Disruptors of the CACNA1D IQ motif to Ca2+-dependent inactivation inhibitor domain association, primary screening, Förster resonance energy transfer in intact living …; HEK cells, CFP/YFP FRET ICDI-IQ, plate reader, 10 min; percent FRET-ratio fall versus neutral wells; inhibition, % at 12.3 µM; hit rate 0.098% among 340,000;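 active means mean replicate inhibition of at least 30% and at least 1% of replicates passing that level; inconclusive means only one of the two criteria is met; inactive means neither criterion is met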
GAA850 FXN act: frataxin GAA850 promoter activation; HEK293 lucGAA850 FXN promoter luciferase reporter, 24 h; percent of 10 µM SAHA response; activation, % at 6 µM; hit rate 0.56% among 360,000;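 active means activation above the average of all compounds screened plus 3 SD, cutoff fixed separately per campaign, cut at about 7.5% in these data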
INS-1E GSIS act: GLuc luminescence reporter in INS-1E cells, primary screen for activators of glucose-dependent secretion of insulin | INS-1E GLuc reporter insulin secretion, 2-3 h | activation, % at 16.6 µM | hit rate 0.61% among 370,000 | AID 743287;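 active means lowest replicate activation of at least 40%, so every replicate reaches that level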
GAA30 FXN cntr: GAA30 FXN promoter activation counter-screen; activation, % at 6 µM; shares compounds with GAA850 FXN act; hit rate 66% among 1,900; AID 588350; HEK293 lucGAA30 FXN promoter luciferase, 24 h; DMSO = 0%, 5 µM ipriflavone = 100%;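 active means mean activation above the mean of solvent-only control wells plus 3 SD, cut at about 22% in these data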;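 further: counterscreen of GAA850 promoter hits where activity marks nonselective or luminescence artifacts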
FXN GAA850 conf: GAA850 FXN promoter activation confirmation | shares compounds with GAA850 FXN act | HEK293 lucGAA850 FXN promoter luciferase reporter, 24 h; 100% = activation by SAHA | activation, % at 6 µM | hit rate 86% among 1,900 | AID 588351;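 active means mean activation above a set limit taken from the primary screen, cut at about 8% in these data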
Each line names hits and unclear results; the compound was inactive in the other large screens (follow-up assays come after a bar, where shown).

CC(C)c1ccc(N(C(=O)c2csnn2)C(C(=O)NC(C)(C)C)c2ccncc2)cc1 (configuration not stated)	GAA850 FXN act 14 (no result: Xi reactivation, CaV13 FRET inh, INS-1E GSIS act) | GAA30 FXN cntr 115 | FXN GAA850 conf 32
CCN(CC)CCSc1nc2c([nH]1)c(=S)n(C)c(=O)n2C	none
CC(C)NC(=O)N(C)C[C@H]1Oc2ccc(NC(=O)Cc3cn(C)c4ccccc34)cc2C(=O)N([C@@H](C)CO)C[C@@H]1C	none (no result: CaV13 FRET inh, GAA850 FXN act)
N#C[C@H]1[C@H](c2ccccc2)[C@@H](CO)N1C(=O)Nc1cccc(F)c1	none (no result: CaV13 FRET inh, GAA850 FXN act)
NC[C@H](Cc1ccccc1)NCCCCC1CCCCC1	none
C=C(C)C(=O)Oc1ccc(N=Nc2ccc(C)cc2)ccc1=O	GAA850 FXN act 11 (no result: INS-1E GSIS act) | GAA30 FXN cntr 59 | FXN GAA850 conf 40
COC(=O)C1=C(C)NC2=C(C(=O)CCC2)C1c1cn(Cc2ccc(Cl)cc2Cl)nc1-c1ccccc1 (configuration not stated)	none (no result: Xi reactivation, INS-1E GSIS act)
CC(C)C[C@@]12C(=O)N(c3cccc(Br)c3)C(=O)N1[C@H](c1ccc(F)cc1)[C@@H]1C(=O)N(C3CCCCC3)C(=O)[C@@H]12	GAA850 FXN act 11 (no result: INS-1E GSIS act) | GAA30 FXN cntr inactive | FXN GAA850 conf 10.0
NC(=O)COC(=O)c1cccnc1Nc1ccccc1F	none
Clc1ccccc1OCc1nnc(-c2ccccc2Br)o1	none (no result: Xi reactivation, INS-1E GSIS act)
COC(=O)c1ccc(C2C(C#N)=C(N)Oc3cc(O)ccc32)cc1 (configuration not stated)	none
C[C@H](CO)N1C[C@H](C)[C@H](CN(C)C(=O)CN2CCOCC2)Oc2ncc(C3=CCCCC3)cc2C1=O	none (no result: CaV13 FRET inh, GAA850 FXN act)
c1cncc(-c2nc3ccccc3s2)c1	GAA850 FXN act 7.7 | GAA30 FXN cntr 86 | FXN GAA850 conf 28
CC1(C)CC(=O)c2cnc(N)nc2C1	none (no result: Xi reactivation, INS-1E GSIS act)
CCOC(=O)C(=O)/C(C#N)=C/Nc1ccccc1	none (no result: Xi reactivation, INS-1E GSIS act)
CCOC(=O)c1c(C)n(C)c2ccc(OCC(O)CN3CCCCCC3)cc12 (configuration not stated)	none
O=C(C[C@H]1CC[C@H](NC(=O)Nc2ccccc2F)[C@H](CO)O1)NCc1ccccc1	none (no result: CaV13 FRET inh, GAA850 FXN act)
COc1ccc(-c2nc(Cn3c(SCc4cccc(F)c4)nc4ccncc43)c(C)o2)cc1OC	GAA850 FXN act 12 | GAA30 FXN cntr inactive | FXN GAA850 conf inactive
CCn1cc(/C=C/C(=O)c2ccc(O)cc2)c(C)n1	GAA850 FXN act 8.7 | GAA30 FXN cntr 102 | FXN GAA850 conf 24
O=C(N[C@H]1CC[C@@H](CCn2cc(Cc3ccccc3)nn2)O[C@@H]1CO)c1cnccn1	none (no result: CaV13 FRET inh, GAA850 FXN act)
COC(=O)c1ccc(NN=Nc2ccc(C)cc2)cc1	GAA850 FXN act 7.8 (no result: Xi reactivation) | GAA30 FXN cntr 84 | FXN GAA850 conf 31
COc1ccc2c(c1)[C@H]1[C@H](CO2)[C@H](c2ccccc2)[C@]2(C)C(=O)N(CC3CCCO3)CC(=O)N12 (some centres not stated)	none (no result: INS-1E GSIS act)
COc1cc(OC)c(OC)cc1/C=N/Nc1ncnc2c1[nH]c1ccccc12	GAA850 FXN act 7.9 (no result: INS-1E GSIS act) | GAA30 FXN cntr inactive | FXN GAA850 conf 18
COc1ccccc1C(=O)Nc1nsc(-c2ccccc2)n1	GAA850 FXN act 9.3 | GAA30 FXN cntr 104 | FXN GAA850 conf 31
CCOC(=O)/C(C#N)=C/Nc1ccccc1OC	GAA850 FXN act 8.0 (no result: Xi reactivation, INS-1E GSIS act) | GAA30 FXN cntr 92 | FXN GAA850 conf 29
O=C(Nc1ccc(Br)cc1Cl)c1ccc2c(=O)n3c(nc2c1)CCC3	GAA850 FXN act 7.9 | GAA30 FXN cntr 88 | FXN GAA850 conf 23
CCCC(CC)Sc1nc2c([nH]1)c(=S)n(C)c(=O)n2C (configuration not stated)	GAA850 FXN act 15 (no result: INS-1E GSIS act) | GAA30 FXN cntr inactive | FXN GAA850 conf 14
COc1ccc(/C=N/Nc2ncnc3c2[nH]c2ccc(C)cc23)c(OC)c1OC	none (no result: INS-1E GSIS act)
CC=Cc1ccc2n(c1=O)C[C@@H]1[C@@H](CO)[C@H](C(=O)NCCC)[C@H]2N1C(=O)C1CCC1 (mixture of isomers)	none (no result: CaV13 FRET inh, GAA850 FXN act)
COc1cccc(/C=C2\SC(=S)N(CCC(=O)NC3C=CS(=O)(=O)C3)C2=O)c1 (configuration not stated)	GAA850 FXN act 10 (no result: INS-1E GSIS act) | GAA30 FXN cntr 30 | FXN GAA850 conf 14
CO[C@H](CN(C)C(=O)C1CCOCC1)[C@@H](C)CN(C(=O)Nc1ccc(F)cc1)[C@@H](C)CO	none (no result: CaV13 FRET inh, GAA850 FXN act)
CCCCSc1nc2c([nH]1)c(=S)n(C)c(=O)n2C	GAA850 FXN act 19 | GAA30 FXN cntr inactive | FXN GAA850 conf 15
O=C(Cc1ccccc1)N1CC(=O)N2[C@H](CO)[C@H](c3ccc(C#CCc4ccccc4)cc3)[C@H]2C1	none (no result: CaV13 FRET inh, GAA850 FXN act)
Cc1noc(C)c1S(=O)(=O)N(C)C[C@@H]1Oc2ccc(NC(=O)Nc3cccc4ccccc34)cc2CC(=O)N([C@@H](C)CO)C[C@H]1C	none (no result: CaV13 FRET inh, GAA850 FXN act)
CCOC(=O)C1=C(C)NC2=C(C(=O)CCC2)C1c1cn(Cc2ccc(Cl)cc2Cl)nc1-c1ccccc1 (configuration not stated)	GAA850 FXN act 13 (no result: Xi reactivation, INS-1E GSIS act) | GAA30 FXN cntr 22 | FXN GAA850 conf 7.8
O=C(C[C@@H]1CC[C@@H](NC(=O)CC2CC2)[C@@H](CO)O1)NCc1ccc(Cl)cc1	none (no result: CaV13 FRET inh, GAA850 FXN act)
O=C(NCCC1=CCCCC1)C(c1ccccc1)c1ccccc1	none (no result: Xi reactivation, INS-1E GSIS act)
O=C(Oc1c(-c2ccccc2)oc2ccccc2c1=O)c1ccccc1	GAA850 FXN act 13 (no result: Xi reactivation) | GAA30 FXN cntr 45 | FXN GAA850 conf 19
O=C1N[C@H](Cc2ccccc2)COCc2cn(nn2)CC[C@@H]1Cc1ccc(Cl)cc1	none (no result: CaV13 FRET inh, GAA850 FXN act)
C[C@H]1CN([C@@H](C)CO)C(=O)c2cccc(NC(=O)Nc3cccc4ccccc34)c2O[C@@H]1CN(C)C(=O)Nc1ccc2c(c1)OCO2	none (no result: CaV13 FRET inh, GAA850 FXN act)
CCOC(=O)c1c(CSc2ccccc2)n(C)c2cc(Br)c(O)c(CN(C)C)c12	GAA850 FXN act 19 | GAA30 FXN cntr inactive | FXN GAA850 conf 12
O=C(Nc1ccc(Cl)cc1)c1ccc2c(=O)n3c(nc2c1)CCCCC3	GAA850 FXN act 18 | GAA30 FXN cntr 63 | FXN GAA850 conf 25
CCCNC(=O)N(C)C[C@H]1Oc2cc(C#CC3CC3)ccc2S(=O)(=O)N([C@H](C)CO)C[C@H]1C	none (no result: CaV13 FRET inh, GAA850 FXN act)
Cc1ccc(C)c(-c2ccc(=O)n(Cc3cccc(Br)c3)n2)c1	GAA850 FXN act 8.3 | GAA30 FXN cntr inactive | FXN GAA850 conf inactive
